The source made the active and inactive calls. The calls are words filed in the database; no cut-off is given here.
What was measured:
Cavia porcellus [1] = experiment: Ex vivo inhibition of platelet aggregation induced by AA at 100 mg/kg; type: functional
Summary of the method: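 Fasted male or female guinea pigs (250–300 g, five per group) dosed orally in normal saline or saline with 0.2% (carboxymethyl)cellulose/1.0% Tween 80; controls given vehicle. Under ether, cardiac blood collected into 3.8% citrate. PRP adjusted to […] and aggregation induced by ADP (second wave) or AA, read by absorbance aggregometry. PGE2 and TXB2 measured by RIA.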

Rattus norvegicus [2] = experiment: Antihypertensive activity in spontaneously hypertensive rats (SHR) measured by percentage fall in cardiac rhythm (CR) at 1 mg/kg administered intraperitoneally at 3 h; type: functional, Heart; settings: route intraperitoneal
Summary of the method: (§1)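 Unanesthetized Okamoto-strain SHR, male and female, 8 weeks old, 300–350 g, systolic pressure ≥190 mmHg, heart rate 400–650 beats/min; five animals per dose. Given ip at 2.5 mL/kg, dissolved or suspended in normal saline or saline with 0.2% (carboxymethyl)cellulose and 1.0% Tween 80. Tail AP and CR recorded by mechanical transduction at set times; reported as percentage fall from control.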

Rattus norvegicus [3] = experiment: Antihypertensive activity in spontaneously hypertensive rats (SHR) measured by percentage fall in cardiac rhythm (CR) at 1 mg/kg administered intraperitoneally at 5 h; type: functional, Heart; settings: route intraperitoneal; summary of the method: as §1
Homo sapiens [4] = organism: Homo sapiens; experiment: In vitro inhibition of platelet aggregation induced by AA (PRP incubated for 60 minutes at 37 degree C) at 10e-5 M;No significance; type: functional
Summary of the method: (§2)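 Human venous blood anticoagulated with 3.8% sodium citrate (1:9). PRP from centrifugation at 800 rpm for 10 min at room temperature. Count adjusted with PPP to […]. Compound in saline with 10% ethylene glycol is added to PRP and incubated at 37 °C before the agonist. Agonists: ADP 2×10^-5 M, AA 0.6 mM, PGH2 2.8 μM, adrenaline 0.6 μM. Born absorbance aggregometry; n = 5.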

Homo sapiens [5] = organism: Homo sapiens; experiment: In vitro inhibition of platelet aggregation induced by ADP-II (PRP incubated for 5 minutes at 37 degree C) at 10e-5 M;No significance; type: functional; summary of the method: as §2
Rattus norvegicus [6] = experiment: Antihypertensive activity in spontaneously hypertensive rats (SHR) measured by percentage fall in arterial pressure (AP) at 1 mg/kg administered intraperitoneally at 1 h; type: functional, Artery; settings: route intraperitoneal; summary of the method: as §1
Rattus norvegicus [7] = experiment: Percent increase in cardiac rhythm, directly measured on carotid (iv on the jugular vein) of spontaneously hypertensive rats at 1 mg/kg after 30 minutes; settings: Heart, 0.5 h, read-out: Inhibition
Rattus norvegicus [8] = experiment: Percent fall in systolic blood pressure, directly measured on carotid (iv on the jugular vein) of spontaneously hypertensive rats at 1 mg/kg after 120 minutes; type: functional, Artery
Summary of the method: (§3)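 Anesthetized (sodium pentobarbital, 70 mg/kg) male and female Okamoto SHR, 8 weeks old, 300–350 g. Given iv into the jugular vein in normal saline. Arterial pressure and cardiac rhythm are recorded directly from the carotid by polygraph at set times after dosing. Each is expressed as percent change from the pre-dose control value.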

Rattus norvegicus [9] = experiment: Percent fall in systolic blood pressure, directly measured on carotid (iv on the jugular vein) of spontaneously hypertensive rats at 1 mg/kg after 15 minutes; type: functional, Artery; summary of the method: as §3
Rattus norvegicus [10] = experiment: Percent fall in systolic blood pressure, directly measured on carotid (iv on the jugular vein) of spontaneously hypertensive rats at 1 mg/kg after 30 minutes; type: functional, Artery; summary of the method: as §3
Rattus norvegicus [11] = experiment: Percent fall in systolic blood pressure, directly measured on carotid (iv on the jugular vein) of spontaneously hypertensive rats at 1 mg/kg after 5 minutes; type: functional, Artery; summary of the method: as §3
Rattus norvegicus [12] = experiment: Percent fall in systolic blood pressure, directly measured on carotid (iv on the jugular vein) of spontaneously hypertensive rats at 1 mg/kg after 60 minutes; type: functional, Artery; summary of the method: as §3
Rattus norvegicus [13] = experiment: Percent fall in systolic blood pressure, directly measured on carotid (iv on the jugular vein) of spontaneously hypertensive rats at 1 mg/kg after 75 minutes; type: functional, Artery; summary of the method: as §3
Rattus norvegicus [14] = experiment: Antihypertensive activity in spontaneously hypertensive rats (SHR) measured by percentage fall in cardiac rhythm (CR) at 1 mg/kg administered intraperitoneally at 1 h; type: functional, Heart; settings: route intraperitoneal; summary of the method: as §1
Rattus norvegicus [15] = experiment: Antihypertensive activity in spontaneously hypertensive rats (SHR) measured by percentage fall in arterial pressure (AP) at 1 mg/kg administered intraperitoneally at 3 h; type: functional, Artery; settings: route intraperitoneal; summary of the method: as §1
Rattus norvegicus [16] = experiment: Antihypertensive activity in spontaneously hypertensive rats (SHR) measured by percentage fall in arterial pressure (AP) at 1 mg/kg administered intraperitoneally at 24 h;No significance; type: functional, organism-based; design: dose 1 mg/kg; settings: Artery; summary of the method: as §1
Homo sapiens [17] = organism: Homo sapiens; settings: 10e-5 M
Cavia porcellus [18] = organism: Cavia porcellus; settings: 100 mg/kg
Cavia porcellus [19] = organism: Cavia porcellus; settings: 30 mg/kg
Rattus norvegicus [20] = organism: Rattus norvegicus; settings: Heart, 1 mg/kg
Homo sapiens [21] = organism: Homo sapiens; settings: 10e-5 M; remark: listed apart in the source
Rattus norvegicus [22] = organism: Rattus norvegicus; settings: Artery, 1 mg/kg
Rattus norvegicus [23] = organism: Rattus norvegicus; settings: Heart, 1 mg/kg; remark: listed apart in the source
Rattus norvegicus [24] = organism: Rattus norvegicus; settings: Artery, 1 mg/kg; remark: listed apart in the source
Rattus norvegicus [25] = organism: Rattus norvegicus; settings: Heart, 1 mg/kg; remark: listed apart in the source
Cavia porcellus [26] = organism: Cavia porcellus; settings: 50 mg/kg
Cavia porcellus [27] = organism: Cavia porcellus; settings: 30 mg/kg; remark: listed apart in the source
Cavia porcellus [28] = organism: Cavia porcellus; settings: 50 mg/kg; remark: listed apart in the source
Rattus norvegicus [29] = organism: Rattus norvegicus; settings: Heart, 1 mg/kg; remark: listed apart in the source

Cl.NNc1nncc2ccccc12 [HYDRALAZINE HYDROCHLORIDE]
inhibition in vivo at 100 mg/kg (Cavia porcellus [1]): 75%
Decrease in CR (Rattus norvegicus [2]): -5%
Decrease in CR (Rattus norvegicus [3]): -2%
inhibition (Homo sapiens [4]): inactive
inhibition (Homo sapiens [5]): inactive
Decrease in AP (Rattus norvegicus [6]): 20%
inhibition in vivo at 1 mg/kg (Rattus norvegicus [7]): 20%
Decrease in blood pressure (Rattus norvegicus [8]): 20%
Decrease in blood pressure (Rattus norvegicus [9]): 48%
Decrease in blood pressure (Rattus norvegicus [10]): 48%
Decrease in blood pressure (Rattus norvegicus [11]): 40%
Decrease in blood pressure (Rattus norvegicus [12]): 52%
Decrease in blood pressure (Rattus norvegicus [13]): 60%
Decrease in CR (Rattus norvegicus [14]): -7%
Decrease in AP (Rattus norvegicus [15]): 20%
Decrease in AP (Rattus norvegicus [16]): inactive
inhibition (Homo sapiens [17]): inactive
Inhibition % (Cavia porcellus [18]): inactive
inhibition (Cavia porcellus [19]): inactive
Decrease in CR (Rattus norvegicus [20]): inactive
Increase (Homo sapiens [21]): inactive
inhibition (Rattus norvegicus [22]): inactive
inhibition (Rattus norvegicus [23]): inactive
Decrease in blood pressure (Rattus norvegicus [24]): inactive
Decrease in blood pressure (Rattus norvegicus [25]): inactive
inhibition (Cavia porcellus [26]): inactive
inhibition (Cavia porcellus [27]): inactive
inhibition (Cavia porcellus [28]): inactive
inhibition (Rattus norvegicus [29]): inactive
